Test results: ChEMBL document CHEMBL5678806, “NMS-P937, an orally available, specific small-molecule polo-like kinase 1 inhibitor with antitumor activity in solid and hematologic malignancies” (Mol Cancer Ther, 2012)

Legend:
[1] = target: Serine/threonine-protein kinase Nek6 (Homo sapiens, UniProt Q9HC98); assay: Inhibition of NEK6 (unknown origin) in presence of [gamma-33P]ATP
[2] = target: Serine/threonine-protein kinase pim-1 (Homo sapiens, UniProt P11309); assay: Inhibition of PIM1 (unknown origin) in presence of [gamma-33P]ATP
Serine/threonine-protein kinase pim-1, sequence (P11309 whole entry): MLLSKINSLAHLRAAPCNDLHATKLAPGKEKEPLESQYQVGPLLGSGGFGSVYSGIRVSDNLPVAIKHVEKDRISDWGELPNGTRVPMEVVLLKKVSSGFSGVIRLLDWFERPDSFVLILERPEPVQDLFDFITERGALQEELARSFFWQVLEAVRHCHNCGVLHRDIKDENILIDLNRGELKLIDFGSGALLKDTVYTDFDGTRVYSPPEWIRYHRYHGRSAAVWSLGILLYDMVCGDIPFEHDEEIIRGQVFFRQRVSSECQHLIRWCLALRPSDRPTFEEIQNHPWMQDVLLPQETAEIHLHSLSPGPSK

[3] = target: High affinity nerve growth factor receptor (Homo sapiens, UniProt P04629); assay: Inhibition of TRKA (unknown origin) in presence of [gamma-33P]ATP
High affinity nerve growth factor receptor, sequence (P04629 whole entry): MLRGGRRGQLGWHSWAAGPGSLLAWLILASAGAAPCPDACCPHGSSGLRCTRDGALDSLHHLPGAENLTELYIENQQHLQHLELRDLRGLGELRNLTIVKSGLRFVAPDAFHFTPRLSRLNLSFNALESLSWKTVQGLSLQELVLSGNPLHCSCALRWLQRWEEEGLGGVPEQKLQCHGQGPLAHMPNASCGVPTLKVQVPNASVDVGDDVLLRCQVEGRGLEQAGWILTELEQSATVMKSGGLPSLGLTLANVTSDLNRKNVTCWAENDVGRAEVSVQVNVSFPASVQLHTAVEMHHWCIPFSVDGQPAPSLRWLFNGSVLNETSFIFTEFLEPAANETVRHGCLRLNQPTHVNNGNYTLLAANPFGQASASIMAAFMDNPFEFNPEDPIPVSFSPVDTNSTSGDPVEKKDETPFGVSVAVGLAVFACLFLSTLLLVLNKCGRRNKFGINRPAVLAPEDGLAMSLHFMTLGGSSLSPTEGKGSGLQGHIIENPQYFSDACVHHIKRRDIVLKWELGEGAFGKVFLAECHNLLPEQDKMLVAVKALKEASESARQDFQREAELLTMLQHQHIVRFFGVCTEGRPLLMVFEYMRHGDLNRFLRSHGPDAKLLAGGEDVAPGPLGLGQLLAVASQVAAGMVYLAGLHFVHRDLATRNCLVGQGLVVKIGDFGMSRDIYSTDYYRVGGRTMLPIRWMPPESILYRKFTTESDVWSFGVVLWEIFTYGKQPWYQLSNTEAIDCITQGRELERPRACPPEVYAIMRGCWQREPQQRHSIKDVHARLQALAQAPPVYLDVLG

[4] = target: Serine/threonine-protein kinase STK11 (Homo sapiens) (UniProt Q15831); assay: Inhibition of N-terminal 6His-tagged recombinant full-length human LKB1 expressed in Sf21 cells assessed as residual activity at 0.1 uM relative to control
Serine/threonine-protein kinase STK11 (Homo sapiens), sequence (Q15831 whole entry): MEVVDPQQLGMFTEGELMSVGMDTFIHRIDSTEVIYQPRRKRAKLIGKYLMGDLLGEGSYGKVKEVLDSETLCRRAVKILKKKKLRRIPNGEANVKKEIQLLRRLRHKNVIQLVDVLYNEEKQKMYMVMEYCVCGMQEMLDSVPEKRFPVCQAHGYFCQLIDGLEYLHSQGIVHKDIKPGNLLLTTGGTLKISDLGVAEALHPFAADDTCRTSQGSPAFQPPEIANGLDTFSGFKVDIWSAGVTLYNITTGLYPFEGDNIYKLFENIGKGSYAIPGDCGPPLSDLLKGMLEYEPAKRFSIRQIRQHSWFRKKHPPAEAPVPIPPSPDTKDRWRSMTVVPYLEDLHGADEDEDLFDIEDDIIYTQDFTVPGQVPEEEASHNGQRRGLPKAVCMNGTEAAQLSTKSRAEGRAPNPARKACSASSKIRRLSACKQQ

[5] = target: Dual specificity mitogen-activated protein kinase kinase 6 (Homo sapiens) (UniProt P52564); assay: Inhibition of N-terminal maltose binding protein-tagged human MKK6 (4 to end residues) expressed in E. coli assessed as residual activity at 0.1 uM relative to control
Dual specificity mitogen-activated protein kinase kinase 6 (Homo sapiens), sequence (P52564 whole entry): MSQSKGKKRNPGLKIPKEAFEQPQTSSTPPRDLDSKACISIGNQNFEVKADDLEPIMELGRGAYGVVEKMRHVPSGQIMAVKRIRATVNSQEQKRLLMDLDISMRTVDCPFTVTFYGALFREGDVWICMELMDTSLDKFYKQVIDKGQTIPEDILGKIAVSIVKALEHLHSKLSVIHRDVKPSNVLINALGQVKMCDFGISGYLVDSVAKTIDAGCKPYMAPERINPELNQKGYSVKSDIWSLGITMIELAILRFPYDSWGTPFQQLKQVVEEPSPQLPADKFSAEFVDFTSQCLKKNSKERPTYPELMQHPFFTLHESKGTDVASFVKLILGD

[6] = target: BDNF/NT-3 growth factors receptor (Homo sapiens) (UniProt Q16620); assay: Inhibition of N-terminal His6 tagged recombinant human TrkB (455 to end residues) expressed in baculovirus infected Sf21 cells assessed as residual activity at 0.1 uM relative to control
BDNF/NT-3 growth factors receptor (Homo sapiens), sequence (Q16620 32-822 limits assumed): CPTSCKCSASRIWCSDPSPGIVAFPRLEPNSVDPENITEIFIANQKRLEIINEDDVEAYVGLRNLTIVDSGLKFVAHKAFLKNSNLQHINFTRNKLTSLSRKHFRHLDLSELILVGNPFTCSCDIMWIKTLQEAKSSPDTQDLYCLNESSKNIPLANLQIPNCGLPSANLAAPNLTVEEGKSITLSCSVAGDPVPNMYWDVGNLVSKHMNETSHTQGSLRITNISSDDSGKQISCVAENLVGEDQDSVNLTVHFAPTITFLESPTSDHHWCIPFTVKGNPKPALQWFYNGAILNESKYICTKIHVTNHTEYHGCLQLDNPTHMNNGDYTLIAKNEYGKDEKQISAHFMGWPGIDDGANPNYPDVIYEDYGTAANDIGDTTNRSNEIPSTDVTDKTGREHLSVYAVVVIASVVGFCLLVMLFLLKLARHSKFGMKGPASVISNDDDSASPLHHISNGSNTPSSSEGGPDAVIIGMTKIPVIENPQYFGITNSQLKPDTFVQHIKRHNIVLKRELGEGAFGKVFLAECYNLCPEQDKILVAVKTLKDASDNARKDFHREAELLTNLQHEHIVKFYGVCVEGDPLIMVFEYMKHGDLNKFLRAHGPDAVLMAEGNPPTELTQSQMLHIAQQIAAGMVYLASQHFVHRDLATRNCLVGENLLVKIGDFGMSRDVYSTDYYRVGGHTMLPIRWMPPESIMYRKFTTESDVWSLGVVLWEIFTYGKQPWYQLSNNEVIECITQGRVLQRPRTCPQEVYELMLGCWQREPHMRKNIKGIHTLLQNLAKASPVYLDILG

[7] = target: Testis-specific serine/threonine-protein kinase 1 (Homo sapiens) (UniProt Q9BXA7); assay: Inhibition of 6His-tagged recombinant human full length TSSK1 expressed in baculovirus infected Sf21 cells assessed as residual activity at 0.1 uM relative to control
Testis-specific serine/threonine-protein kinase 1 (Homo sapiens), sequence (Q9BXA7 whole entry): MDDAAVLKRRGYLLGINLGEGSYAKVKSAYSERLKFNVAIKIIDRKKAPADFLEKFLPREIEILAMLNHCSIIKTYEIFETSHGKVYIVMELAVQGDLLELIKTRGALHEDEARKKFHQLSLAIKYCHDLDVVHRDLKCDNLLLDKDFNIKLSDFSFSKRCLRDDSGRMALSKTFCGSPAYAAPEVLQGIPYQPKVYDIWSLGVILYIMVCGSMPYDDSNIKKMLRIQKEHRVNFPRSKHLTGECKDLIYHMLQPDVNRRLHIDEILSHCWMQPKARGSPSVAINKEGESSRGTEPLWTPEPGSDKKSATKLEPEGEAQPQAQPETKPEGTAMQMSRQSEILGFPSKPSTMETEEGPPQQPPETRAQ

[8] = target: ALK tyrosine kinase receptor (Homo sapiens) (UniProt Q9UM73); assay: Inhibition of N-terminal His6-tagged recombinant human ALK (1058 to end residues) expressed in baculovirus infected Sf21 cells assessed as residual activity at 1 uM relative to control
Casein kinase 2 = Casein kinase 2 (Homo sapiens, UniProt P67870+P68400+P19784+Q8NEV1); assay: Inhibition of alpha-subunit N-terminal 6His- and beta-subunit N-terminal GST-tagged recombinant human CK2 expressed in baculovirus infected Sf21 cells assessed as residual activity at 1 uM relative to control
[9] = target: Ephrin type-B receptor 1 (Homo sapiens) (UniProt P54762); assay: Inhibition of N-terminal 6His-tagged recombinant human EphB1 (564 to end residues) expressed in baculovirus infected Sf21 cells assessed as residual activity at 1 uM relative to control
Ephrin type-B receptor 1 (Homo sapiens), sequence (P54762 whole entry): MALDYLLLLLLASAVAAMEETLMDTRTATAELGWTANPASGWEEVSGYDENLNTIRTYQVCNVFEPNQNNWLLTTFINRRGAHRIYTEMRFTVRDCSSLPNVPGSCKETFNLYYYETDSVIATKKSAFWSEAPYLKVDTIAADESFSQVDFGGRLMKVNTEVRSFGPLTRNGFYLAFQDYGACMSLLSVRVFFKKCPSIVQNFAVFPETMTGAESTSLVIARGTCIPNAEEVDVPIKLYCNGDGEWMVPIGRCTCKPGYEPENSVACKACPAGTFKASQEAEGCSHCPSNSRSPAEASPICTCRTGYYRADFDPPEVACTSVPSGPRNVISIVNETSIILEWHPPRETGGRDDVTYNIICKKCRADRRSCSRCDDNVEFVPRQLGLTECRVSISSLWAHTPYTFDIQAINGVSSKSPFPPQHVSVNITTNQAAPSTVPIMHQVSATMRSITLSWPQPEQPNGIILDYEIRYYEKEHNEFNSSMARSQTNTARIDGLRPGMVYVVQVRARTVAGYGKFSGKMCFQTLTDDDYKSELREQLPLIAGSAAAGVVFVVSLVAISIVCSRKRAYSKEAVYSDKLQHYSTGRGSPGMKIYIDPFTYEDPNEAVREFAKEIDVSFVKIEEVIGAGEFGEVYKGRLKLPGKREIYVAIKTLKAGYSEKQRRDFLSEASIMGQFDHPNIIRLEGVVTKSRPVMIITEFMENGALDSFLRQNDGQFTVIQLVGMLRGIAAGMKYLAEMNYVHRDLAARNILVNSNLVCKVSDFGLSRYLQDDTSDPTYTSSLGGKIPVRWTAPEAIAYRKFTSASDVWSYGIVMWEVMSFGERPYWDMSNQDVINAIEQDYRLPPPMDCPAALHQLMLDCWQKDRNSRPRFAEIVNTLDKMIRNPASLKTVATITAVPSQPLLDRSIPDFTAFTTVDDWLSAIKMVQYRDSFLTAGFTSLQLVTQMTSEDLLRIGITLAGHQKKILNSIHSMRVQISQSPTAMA

U-118-MG = assay: Antiproliferative activity against human U-118-MG cells assessed as inhibition of cell growth incubated for 72 hrs by cell-titer glo assay; assay type: functional, cell-based
DU-4475 = assay: Antiproliferative activity against human DU-4475 cells assessed as inhibition of cell growth incubated for 72 hrs by cell-titer glo assay; assay type: functional, cell-based; conditions: DU-4475, 72 h
Method in brief: (§1)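 Cells seeded 10,000–30,000/cm² (adherent) or 100,000/mL (suspension) in medium with 10% fetal calf serum; after 24 h treated in duplicate with serial dilutions for 72 h. Viable cells read by CellTiter-Glo luminescence; IC50 from sigmoidal fit; at least two independent experiments.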

BT-474 = assay: Antiproliferative activity against human BT-474 cells assessed as inhibition of cell growth incubated for 72 hrs by cell-titer glo assay; assay type: functional, cell-based; conditions: BT-474, 72 h; method in brief: as §1
SW-620 = assay: Antiproliferative activity against human SW620 cells assessed as inhibition of cell growth incubated for 72 hrs by cell-titer glo assay; assay type: functional, cell-based; conditions: SW-620, 72 h
LS174T = assay: Antiproliferative activity against human LS174T cells assessed as inhibition of cell growth incubated for 72 hrs by cell-titer glo assay; assay type: functional, cell-based
Method in brief: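 Cells seeded at 10,000–30,000/cm² (adherent) or 100,000/mL (nonadherent) in medium with 10% fetal calf serum; after 24 h, treated in duplicate with serial dilutions for 72 h. Viable cell number read by CellTiter-Glo luminescence; IC50 from sigmoidal fit; at least two independent experiments.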

TK-10 = assay: Antiproliferative activity against human TK-10 cells assessed as inhibition of cell growth incubated for 72 hrs by cell-titer glo assay; assay type: functional, cell-based; conditions: TK-10, 72 h
NCI-H1993 = assay: Antiproliferative activity against human NCI-H1993 cells assessed as inhibition of cell growth incubated for 72 hrs by cell-titer glo assay; assay type: functional, cell-based; conditions: NCI-H1993, 72 h
Method in brief: (§2)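 Cells from ATCC or ECACC, kept in supplier-recommended medium with 1% penicillin-streptomycin at 37°C, 5% CO₂. Seeded at 10,000–30,000/cm² (adherent) or 100,000/mL (nonadherent) in medium with 10% fetal calf serum. Dosed after 24 h in duplicate with serial dilutions. Viable cells read by CellTiter-Glo 72 h later. IC50 from sigmoidal fit. At least two independent experiments.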

NCI-H1770 = assay: Antiproliferative activity against human NCI-H1770 cells assessed as inhibition of cell growth incubated for 72 hrs by cell-titer glo assay; assay type: functional, cell-based; conditions: NCI-H1770, 72 h; method in brief: as §2
NCI-H82 = assay: Antiproliferative activity against human NCI-H82 cells assessed as inhibition of cell growth incubated for 72 hrs by cell-titer glo assay; assay type: functional, cell-based; conditions: NCI-H82, 72 h; method in brief: as §2
[10] = Antiproliferative activity against human A2780 ADR cells assessed as inhibition of cell growth incubated for 72 hrs by cell-titer glo assay; assay type: functional, cell-based; method in brief: as §1
UACC-62 = assay: Antiproliferative activity against human UACC-62 cells assessed as inhibition of cell growth incubated for 72 hrs by cell-titer glo assay; assay type: functional, cell-based; conditions: UACC-62, 72 h
UACC-257 = assay: Antiproliferative activity against human UACC-257 cells assessed as inhibition of cell growth incubated for 72 hrs by cell-titer glo assay; assay type: functional, cell-based; conditions: UACC-257, 72 h
[11] = Volume of distribution at steady state in nu/nu mouse at 10 mg/kg, iv by LC-MS analysis; assay type: ADME, organism-based; conditions: in vivo, read-out: Vdss
[12] = Cmax in male cynomolgus monkey at 5 mg/kg, iv by LC-MS analysis; assay type: ADME, organism-based, Macaca fascicularis; conditions: in vivo
[13] = Half-life in nu/nu mouse at 10 mg/kg, po by LC-MS analysis; assay type: ADME, organism-based; conditions: in vivo
[14] = Cmax in male cynomolgus monkey at 5 mg/kg, po by LC-MS analysis; assay type: ADME, organism-based, Macaca fascicularis; conditions: in vivo
A2780 = assay: Induction of cell cycle arrest in human A2780 cells assessed as accumulation of cells in G2/M phase by measuring PLK1 phosphorylation on Thr210 incubated for 24 hrs by Western blotting analysis; assay type: functional, cell-based; conditions: dose 0.02-0.2 µmol/L
Method in brief: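 A2780 ovarian carcinoma cells treated 24 h with a range of concentrations, with DMSO and nocodazole controls. 20 µg protein extract separated by SDS-PAGE and immunoblotted with chemiluminescent detection. Probed for total and phospho-Thr210 PLK1, phospho-Ser10 histone H3, phospho-Thr199 NPM and phospho-Tyr15 CDK1. Total NPM, tubulin and total CDK1 served as loading controls.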

[15] = target: 3-phosphoinositide-dependent protein kinase 1 (Homo sapiens) (UniProt O15530); assay: Inhibition of N-terminal His6-tagged recombinant human PDK1 (52 to end residues) expressed in baculovirus infected Sf21 cells assessed as residual activity at 0.1 uM relative to control
3-phosphoinositide-dependent protein kinase 1 (Homo sapiens), sequence (O15530 whole entry, looked up): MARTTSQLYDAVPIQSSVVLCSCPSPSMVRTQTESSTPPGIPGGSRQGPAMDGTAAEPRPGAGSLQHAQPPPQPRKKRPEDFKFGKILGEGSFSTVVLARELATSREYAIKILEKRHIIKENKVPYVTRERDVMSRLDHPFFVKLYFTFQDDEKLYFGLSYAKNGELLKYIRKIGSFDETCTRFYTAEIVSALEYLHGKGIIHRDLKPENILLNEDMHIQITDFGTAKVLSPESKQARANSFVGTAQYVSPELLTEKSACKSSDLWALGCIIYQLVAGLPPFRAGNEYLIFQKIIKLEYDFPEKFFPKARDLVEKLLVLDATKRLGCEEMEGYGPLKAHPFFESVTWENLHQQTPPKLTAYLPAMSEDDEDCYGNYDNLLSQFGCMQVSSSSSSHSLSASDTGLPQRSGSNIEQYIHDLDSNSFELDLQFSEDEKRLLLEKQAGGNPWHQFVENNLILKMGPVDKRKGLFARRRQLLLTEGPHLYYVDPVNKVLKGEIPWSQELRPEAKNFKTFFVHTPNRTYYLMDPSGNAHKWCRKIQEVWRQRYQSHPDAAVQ

Serine/threonine-protein kinase Nek6, sequence (Q9HC98 whole entry): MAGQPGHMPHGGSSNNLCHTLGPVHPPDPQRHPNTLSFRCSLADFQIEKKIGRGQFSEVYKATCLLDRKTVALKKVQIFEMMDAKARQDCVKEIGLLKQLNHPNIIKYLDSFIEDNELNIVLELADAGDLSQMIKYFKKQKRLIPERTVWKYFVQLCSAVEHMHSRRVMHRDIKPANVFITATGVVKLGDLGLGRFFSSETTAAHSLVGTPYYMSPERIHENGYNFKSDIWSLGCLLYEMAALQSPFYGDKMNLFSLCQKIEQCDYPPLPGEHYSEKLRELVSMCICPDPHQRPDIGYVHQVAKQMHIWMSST

CN1CCN(c2ccc(OC(F)(F)F)c(Nc3ncc4c(n3)-c3c(c(C(N)=O)nn3CCO)CC4)c2)CC1 [ONVANSERTIB]
IC50 [1]: > 10000 nM | IC50 [2]: > 10000 nM | IC50 [3]: > 10000 nM | Activity [4]: 113% | Activity [5]: 131% | Activity [6]: 145% | Activity [7]: 67% | Activity [8]: 133% | Activity (Casein kinase 2): 42% | Activity [9]: 75% | IC50 (U-118-MG): 220 nM | IC50 (DU-4475): 47 nM | IC50 (BT-474): 156 nM | IC50 (SW-620): 37 nM | IC50 (LS174T): 164 nM | IC50 (TK-10): 1210 nM | IC50 (NCI-H1993): 287 nM | IC50 (NCI-H1770): 68 nM | IC50 (NCI-H82): 16 nM | IC50 [10]: 620 nM | IC50 (UACC-62): 103 nM | IC50 (UACC-257): 441 nM | Vd [11]: 1.7 L/kg | Cmax [12]: 3000 nM | half-life [13]: 1.6 h | Cmax [14]: 1900 nM | Activity (A2780): Dose-Dependent Effect | Activity [15]: 142%
